The record followed here is ChEMBL document CHEMBL1123706, “Design of alternate substrate inhibitors of serine proteases. Synergistic use of alkyl substitution to impede enzyme-catalyzed deacylation” (J Med Chem, 1987).

One experiment concerns the target T1, Neutrophil elastase (Homo sapiens, UniProt P08246).
T1 sequence (P08246 whole entry): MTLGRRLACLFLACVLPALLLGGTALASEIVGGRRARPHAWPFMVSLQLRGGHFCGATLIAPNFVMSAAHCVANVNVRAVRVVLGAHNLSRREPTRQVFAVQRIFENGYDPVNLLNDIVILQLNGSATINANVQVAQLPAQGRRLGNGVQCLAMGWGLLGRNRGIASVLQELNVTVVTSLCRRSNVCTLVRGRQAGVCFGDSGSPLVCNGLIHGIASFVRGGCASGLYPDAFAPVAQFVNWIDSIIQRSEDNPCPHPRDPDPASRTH
The experiment can be described thus: Binding affinity against human leukocyte elastase was determined. In outline:
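Elastase purified from human leukocytes and assayed by the progress-curve method. Enzyme turnover of a fluorogenic coumarin substrate at about 0.04 Km served as a probe of free enzyme. Buffer was 25 mM K+ HEPES, 1 M NaCl, 0.1% Brij 35, pH 7.8, 25 °C. Read-out was fluorescence at 400 nm excitation and 505 nm emission.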

For experiment [1], the target named is T2, Neutrophil elastase (Homo sapiens) (UniProt P08246).
T2 sequence (whole entry): T1 sequence (P08246 whole entry)

Experiment [2] concerns the target T2, Neutrophil elastase (Homo sapiens). Put plainly: Rate of deacylation by human leukocyte elastase. A digest of the protocol: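 Otherwise, acyl enzyme was prepared and isolated on Sephadex G-25 at low pH. Deacylation was followed as the return of activity after dilution into assay buffer containing fluorogenic substrate.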

As for `CCCNc1nc2cccc(C)c2c(=O)o1`, the inhibitory constant (Ki) (commonly the dissociation constant of the complex between target and ligand, obtained from inhibition or displacement) on Neutrophil elastase was determined as 6 nM. Moreover, the k1 in experiment [1] worked out at 56000 M⁻¹ s⁻¹. Further, the k off in experiment [2] amounted to 0.00034 s⁻¹.

For `CCCCNc1nc2cccc(C)c2c(=O)o1`, affinity on Neutrophil elastase was put at a Ki of 23 nM.

As for `Cc1cccc2nc(NC(C)C)oc(=O)c12`, on Neutrophil elastase, the Ki amounted to 1.5 nM.

As to `CCC(C)Nc1nc2ccccc2c(=O)o1` (centres undefined), the affinity at Neutrophil elastase corresponds to a Ki of 43 nM.

As for `CCc1cccc2nc(N)oc(=O)c12`, at Neutrophil elastase, the Ki was determined as 5100 nM.

For `CNc1nc2ccccc2c(=O)o1`, the Ki at Neutrophil elastase amounted to 6900 nM.

The compound `CCCNc1nc2ccccc2c(=O)o1` came in with an inhibition constant Ki on Neutrophil elastase of 91 nM.

As to `CCc1cccc2nc(NC(C)C)oc(=O)c12`, the Ki at Neutrophil elastase amounted to 0.94 nM.

At Neutrophil elastase, `CCNc1nc2cccc(C)c2c(=O)o1` returned a Ki of 34 nM.

As to `CCNc1nc2ccccc2c(=O)o1`, the Ki at Neutrophil elastase is 51 nM.

Compound `CCCCNc1nc2ccccc2c(=O)o1` gave a Ki at Neutrophil elastase of 84 nM.

On to `CCCCNc1nc2cccc(CC)c2c(=O)o1`, for which, on Neutrophil elastase, affinity was put at a Ki of 4.2 nM. In addition, in experiment [1], the k1 was found to be 130000 M⁻¹ s⁻¹. Also, the k off in experiment [2] stood at 0.00053 s⁻¹.

As to `CCCCCCNc1nc2ccccc2c(=O)o1`, on Neutrophil elastase, the Ki was determined as 3600 nM.

At Neutrophil elastase, `Nc1nc2ccccc2c(=O)o1` showed a Ki of 63000 nM.

In the case of `CNc1nc2cccc(C)c2c(=O)o1`, on Neutrophil elastase, affinity was put at a Ki of 31000 nM. The k1 in experiment [1] was 4800 M⁻¹ s⁻¹. The compound also displayed a k off in experiment [2] of 0.15 s⁻¹.

On Neutrophil elastase, `CC(C)Nc1nc2ccccc2c(=O)o1` registered a Ki of 52 nM. Moreover, the k1 in experiment [1] came out at 59000 M⁻¹ s⁻¹. Besides, the k off in experiment [2] turned out to be 0.003 s⁻¹.
